Test system: MS2 coat protein
Assay: apparent Kd, MS2 coat protein; higher = weaker binding; RNA-MaP array; theophylline 2 mM where present
Summary of the method: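 Binding was read on Illumina sequencing-chip clusters where stalled E. coli RNA polymerase had transcribed each design. A titration of SNAP-549-labelled MS2 coat protein began at 0.7 or 1.5 nM and doubled to 3 µM, once without ligand and once with constant ligand, in 100 mM Tris-HCl pH 7.5, 80 mM KCl, 4 mM MgCl2, BSA, DTT, yeast tRNA and Tween-20. The apparent Kd is the median of filtered per-cluster binding-curve fits, based on green signal normalised to red-channel RNA signal and control-cluster median Fmax.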

[1] = designed as: OFF switch for theophylline, no ligand
[2] = ligand present: theophylline, designed as: OFF switch for theophylline
[3] = designed as: ON switch for theophylline, no ligand
[4] = ligand present: theophylline, designed as: ON switch for theophylline

Sequence | apparent Kd [1] | apparent Kd [2] | apparent Kd [3] | apparent Kd [4]
UGGUACAUGAGGAUCACCCAUGUUCCAGAUACCAGAUACCCGGUUAUCCCUUGGCAGCUGGUGGUACAUGAGGAUCACCCAUGUG | 36.1 nM | 86.7 nM | – | –
AAAUAAAUAACUGAUACCAGUGUACUGACAUGAGGAUCACCCAUGUUGGGUUUGGUUGUACACCCUUGGCAGCAGAAAUAUAAAA | 15.9 nM | 29.8 nM | – | –
GAUGAACUAUUUGAUACCAGACUACAUGAGGAUCACCCAUGUGCGCGUCGUCCUCUGCCAGUCCCUUGGCAGCAAAUAGUUUAUC | 101 nM | 127 nM | – | –
ACAACAUGAGGCGAUACCAGAGGCAACAUGAGGAUCACCCAUGUUCACCCAUGUGAUCACCUCCCUUGGCAGCGCACAUGAGGAU | – | – | 12.4 nM | 30 nM
UGACAUUGCUCAGAUACCAGACAUGAGGAUCACCCAUGUGCCAAAACGUACUAAAUAAAUGUCCCUUGGCAGCUGAGCAAUGUCU | 12.6 nM | 126 nM | – | –
ACGUCAUGGAGAACGUGACGACUUAUCGAUACCAGCGAUUGAGAGCGCCCUUGGCAGCGAACAUGAGGAUCACCCAUGUCAAGGG | – | – | 29.7 nM | 42.1 nM
CAUACUUUAGUAUGUAAUGUGGACAGUGAUACCAGAUACGAAAGUAUCCCUUGGCAGCACAACAUGAGGAUCACCCAUGUAUUUU | – | – | 19.4 nM | –
GGCUGUUGCGAUUUGAAGCGGCAGCGUGAUACCAGAUGUAAGAGCGUCCCUUGGCAGCACGUUUACAUGAGGAUCACCCAUGUCA | – | – | 106 nM | 60 nM
AGAUAACAUGGUUUAAUAAGUUAAACUGAUACCAGUGUAUAUAAUCACCCUUGGCAGCAGCAACAUGAGGAUCACCCAUGUAAUA | – | – | 17.2 nM | 21.9 nM
AUCCUUAAUAGGGUAAAUGGAUAAAGUGAUACCAGUCAAAUACAAGACCCUUGGCAGCACAAGGACAUGAGGAUCACCCAUGUCA | – | – | 20.5 nM | 14.7 nM
AACCGAGGCUAUCCUCUAAGACUAUGUGAUACCAGAAUAAUUUUAUUCCCUUGGCAGCAUGACAUGAGGAUCACCCAUGUCUCUU | – | – | 27.8 nM | 32.3 nM
AGACAUGAGGAUCACCCAUGUAGUACGGAUACCAGAUCCAGAUGCGUCCCUUGGCAGCUGUGGUACAGCGUUACAUCGCUCGUAG | 17.6 nM | 17.6 nM | – | –
AGACAUGAGGAUCACCCAUGUAGUAUGGAUACCAGAUCCAGAUUUAUCCCUUGGCAGCUGUGGUACAGCGUUGCAACGCUCCUAG | 29.3 nM | 28.9 nM | – | –
GCACCAGGUACGGAUACCAGCUGCCAGCGUUACAUGAGGAUCACCCAUGUGAUCUGAUAUAGCCCUUGGCAGCUGUACCUGGUGC | – | – | 110 nM | 865 nM
AGCGACAUGCGUGAUACCAGCUACAUGAGGAUCACCCAUGUACGUCAGAAAUGACUGUGUAGCCCUUGGCAGCAUAGUGCAUGUC | 32.6 nM | 60.7 nM | – | –
GAAUAUUACAUGAGGAUCACCCAUGUAGAUACCAGCCUUGAUUGUGGCCCUUGGCAGCUACGCCGUGAAUGCCUCAGUUGCUUAC | 90.7 nM | 31.5 nM | – | –
ACGAUACGACAUGAGGAUCACCCAUGUGAUACCAGCGUGGAAACACGCCCUUGGCAGCACAAAUACUCCAGAAACGUAUCGAAAA | 239 nM | 389 nM | – | –

Source: the EternaBench riboswitch data
